Assay results collected from several papers.
Compare with care: the assays were run in different laboratories.
Target: Activin receptor type-2A (ACVR2A, Homo sapiens, UniProt P27037)

SMILES	assay	setting	remaining binding [%]
O=C(c1ccc(Nc2ncc(Cl)c(-c3ccc(Cl)s3)n2)cc1)N1CCC(N2CCCC2)CC1	binding, competition with immobilised ligand	1 µM	71
COc1ncc2cc3ccccc3nc2c1C#N	cell-free assay, competition with immobilised ligand	5 µM	85
F[C@@H]1CCN(c2nccc(-c3cnn4ncccc34)n2)C1	binding	1 µM	100
FC(F)(F)Oc1cccc(-c2cnc3ccc(-c4ccncc4)nn23)c1	cell-free assay, competition with immobilised ligand	5 µM	77
O=C(NCC1CCOCC1)c1n[nH]cc1NC(=O)c1c(F)cccc1F	binding, competition with immobilised ligand	1 µM	85
CNC(=O)[C@@H]1CC[C@@H](n2c(-c3ccc4cnccc4c3)nc3ccc(C(=O)NCc4cccc(C(N)=O)c4)cc32)C1	binding, competition with immobilised ligand	1 µM	100
COc1ccnn2ncc(-c3ccnc(N(C)C)n3)c12	binding	1 µM	100
O=C(Nc1cccnn1)N1CCC(=Cc2cccc(Oc3ccc(C(F)(F)F)cn3)c2)CC1	cell-free assay, competition with immobilised ligand	1 µM	100
Nc1ncc2c(n1)-c1c([nH]c3ccc(C#CC4CC4)cc13)CCCC2	binding, competition with immobilised ligand	1 µM	91
Cc1cnc(Nc2ccc(C(=O)N3CCC(N4CCCC4)CC3)cc2)nc1-c1cc2ccccc2s1	binding, competition with immobilised ligand	1 µM	69
COc1cnc(Nc2cccc(S(N)(=O)=O)c2)nc1N1CCN(c2ccccc2)CC1	binding, competition with immobilised ligand	1 µM	97
CCN1CCN(Cc2ccc(C(=O)Nc3ccc(C)c(Oc4ccc5c(c4)CC(=O)N5)c3)cc2C(F)(F)F)CC1	binding, competition with immobilised ligand	1 µM	100
CC1=C(C#N)C(c2ccc3c(c2)c(NC(=O)c2ccccc2C)nn3C)C(C#N)=C(C)N1	cell-free assay, competition with immobilised ligand	1 µM	97
Cc1cnn2ncc(-c3ccnc(N(C)C)n3)c2c1	binding	1 µM	74
O=C1CCc2cc(Nc3cc(OC4CCOCC4)c([N+](=O)[O-])cc3Cl)ccc2N1	cell-free assay, competition with immobilised ligand	1 µM	81
O=C(c1ccc(Nc2ncc(Cl)c(-c3cc4ccccc4s3)n2)cc1)N1CCC(N2CCCC2)CC1	binding, competition with immobilised ligand	1 µM	64
CC(=O)Nc1c(C(C)=O)c(=O)n(C)c2nc(-c3ccc(Cl)cc3Cl)c(-c3ccc(Cl)cc3)cc12	cell-free assay, competition with immobilised ligand	1 µM	100
CN(C)c1ncc(F)c(-c2cnn3ncccc23)n1	binding	1 µM	95
CN([C@@H]1CCc2c(CC(=O)O)c3ccccc3n2C1)S(=O)(=O)c1ccc(F)cc1	cell-free assay, competition with immobilised ligand	1 µM	100
N[C@H]1CCN(c2nccc(-c3cnn4ncccc34)n2)C1	binding	1 µM	100
O=c1nc(-c2ccccn2)sc2ccccc12	cell-free assay, competition with immobilised ligand	1 µM	91
C[C@H]1CCN(c2nccc(-c3cnn4ncccc34)n2)C1	binding	1 µM	96
